According to ChEMBL document CHEMBL1125226, “Antineoplastic activity of didemnin congeners: nordidemnin and modified chain analogues” (1991):
In brackets after ≈: the same amount, converted by molar mass.

Assays:
B16 [1] = test: Antitumor activity against B16 melanoma from B6 D2 F1 female mice(T/C) as median survival time of treated mice (T) over that of control mice (C) at a dose of 0.06 mg/kg/day (repeated ip injections, day 1-9); format: functional, Mus musculus; conditions: route intraperitoneal
Procedure, shortened: (§1)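 B16 melanoma homogenate (1 g tumor in 9 mL 0.9% saline), 0.5 mL implanted ip on day 0 in B6D2F1 female mice (C57BL/6 ♀ × DBA/2 ♂). Treatment ip once daily from day 1 to day 9. Toxicity scored as survivors on day 5. Median survival recorded and T/C computed as treated/control median survival, ≥125% significant.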

B16 [2] = test: Antitumor activity against B16 melanoma from B6 D2 F1 female mice(T/C) was evaluated from the median survival time of treated mice (T) over that of control mice (C) at a dose of 0.50 mg/kg/day; format: functional, Mus musculus
Procedure, shortened: (§2)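 B6D2F1 female mice (C57BL/6 ♀ × DBA/2 ♂) implanted ip on day 0 with 0.5 mL of B16 tumor suspension (1 g homogenized in 9 mL 0.9% saline). Dosing ip on days 1, 5 and 9. Day-5 survivors give toxicity. Median survival of treated vs control mice gives T/C%, with ≥125% significant.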

B16 [3] = test: Antitumor activity against B16 melanoma from B6 D2 F1 female mice evaluated as the number of survivors on day 5 at a dose of 0.06 mg/kg/day; format: functional, Mus musculus; procedure, shortened: as §2
B16 [4] = test: Antitumor activity against B16 melanoma from B6 D2 F1 female mice evaluated as the number of survivors on day 5 at a dose of 0.06 mg/kg/day (repeated ip injections, day 1-9); format: functional, Mus musculus; conditions: route intraperitoneal; procedure, shortened: as §1
B16 [5] = test: Antitumor activity against B16 melanoma from B6 D2 F1 female mice as Median survival time of treated mice at a dose of 0.25 mg/kg/day (repeated ip injections, day 1-9); format: functional, Mus musculus; conditions: route intraperitoneal; procedure, shortened: as §1
B16 [6] = test: Antitumor activity against B16 melanoma from B6 D2 F1 female mice as Median survival time of treated mice at a dose of 0.50 mg/kg/day (repeated ip injections, day 1-9); format: functional, Mus musculus; conditions: route intraperitoneal; procedure, shortened: as §1
B16 [7] = test: Antitumor activity against B16 melanoma from B6 D2 F1 female mice evaluated as Median survival time of treated mice at a dose of 0.03 mg/kg/day; format: functional, Mus musculus; procedure, shortened: as §2
B16 [8] = test: Antitumor activity against B16 melanoma from B6 D2 F1 female mice evaluated as Median survival time of treated mice at a dose of 0.25 mg/kg/day; format: functional, Mus musculus; procedure, shortened: as §2
L1210 [9] = test: Antitumor activity against L1210 Lymphoid Leukemia from CDF1 female mice evaluated as the number of survivors on day 5 at a dose of 0.25 mg/kg/day; format: functional, Mus musculus
Procedure, shortened: (§3)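 L1210 leukemia, 10⁵ cells ip on day 0 into CDF1 female mice (BALB/c ♀ × DBA/2 ♂). Drug in 2% methanol given ip on days 1, 5 and 9, 10 mice per group. Survivors and body weight recorded on days 1 and 5, with toxicity as survivors on day 5. Deaths followed for 30 days. T/C = treated/control median survival time, significant at ≥125%.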

L1210 [10] = test: Antitumor activity against L1210 Lymphoid Leukemia from CDF1 female mice evaluated as the number of survivors on day 5 at a dose of 0.50 mg/kg/day; format: functional, Mus musculus; procedure, shortened: as §3
L1210 [11] = test: Antitumor activity against L1210 Lymphoid Leukemia from CDF1 female mice (T/C) as median survival time of treated mice (T) over that of control mice (C) at a dose of 0.25 mg/kg/day; format: functional, Mus musculus; procedure, shortened: as §3
L1210 [12] = test: Antitumor activity against L1210 Lymphoid Leukemia from CDF1 female mice as average weight change of animals between day 1 and day 5 after tumor implementation at a dose of 0.50 mg/kg/day; format: functional, Mus musculus
Procedure, shortened: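 CDF1 female mice (BALB/c × DBA/2) received 10⁵ L1210 cells ip on day 0. Drug was dissolved in 2% methanol and given ip on days 1, 5 and 9, to 10 mice per group. Weights were taken on days 1 and 5, and the mean change was reported.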

L1210 [13] = test: Antitumor activity against L1210 Lymphoid Leukemia from CDF1 female mice (T/C) as median survival time of treated mice (T) over that of control mice (C) at a dose of 1.0 mg/kg/day; format: functional, Mus musculus; procedure, shortened: as §3
L1210 [14] = test: Antitumor activity against L1210 Lymphoid Leukemia from CDF1 female mice as the number of survivors on day 5 at a dose of 1.0 mg/kg/day; format: functional, Mus musculus; procedure, shortened: as §3
L1210 [15] = test: In vitro cytostatic activity determined on L1210 leukemia cells at 24 hours.; format: functional; conditions: Mus musculus, L1210, 24 h; read-out: ID50 (the source's name)
Procedure, shortened: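 Log-phase L1210 cells were seeded at 0.8 × 10⁵ cells/mL in RPMI 1640 with 20% heat-inactivated horse serum, 2 mmol/L L-glutamine, streptomycin and penicillin. Drugs in ethanol (0.5% final) were tested at several concentrations.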

P388 [16] = test: Average weight change of animals between day 1 and day 5 after tumor implementation at a dose of 0.50 mg/kg/day; format: functional, Mus musculus
Procedure, shortened: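 P388 leukemia: CDF1 female mice were inoculated ip with 10⁶ cells on day 0. Treatment in 2% methanol was given ip on days 1, 5 and 9, with 10 mice per group and a larger control group. Body weight was recorded on days 1 and 5 post-implant, and the average change was reported.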

P388 [17] = test: Antitumor activity was evaluated from the median survival time of treated mice (T) over that of control mice (C) at a dose of 1 mg/kg/day; format: functional, Mus musculus
P388 [18] = test: Antitumor activity against P388 Leukemia from CDF1 female mice evaluated as number of survivors on day 5 at a dose of 1 mg/kg/day; format: functional, Mus musculus
Procedure, shortened: (§4)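 CDF1 female mice (BALB/c × DBA/2) inoculated ip with 10⁶ P388 cells on day 0. Drug given ip in 2% methanol on days 1, 5 and 9. Ten mice per dose group, with a larger control group. Body weight and survival were recorded on days 1 and 5, with toxicity taken as survivors on day 5. Mortality was followed for 30 days to give median survival time.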

P388 [19] = test: Antitumor activity against P388 Leukemia from CDF1 female mice evaluated as Median survival time of treated mice at a dose of 0.06 mg/kg/day; format: functional, Mus musculus
Procedure, shortened: (§5)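 CDF1 female mice (BALB/c ♀ × DBA/2 ♂) given 10⁶ P388 cells ip on day 0. Drug in 2% methanol given ip on days 1, 5 and 9, 10 mice per group and more controls. Toxicity is survivors on day 5, with weight change between days 1 and 5. Mortality followed 30 days. T/C% is treated over control median survival (NCI method), significant at ≥125%.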

P388 [20] = test: Antitumor activity against P388 Leukemia from CDF1 female mice evaluated as Median survival time of treated mice at a dose of 0.12 mg/kg/day; format: functional, Mus musculus; procedure, shortened: as §5
P388 [21] = test: Antitumor activity against P388 Leukemia from CDF1 female mice evaluated as Median survival time of treated mice at a dose of 0.25 mg/kg/day; format: functional, Mus musculus; procedure, shortened: as §4
P388 [22] = test: Antitumor activity against P388 Leukemia from CDF1 female mice evaluated as Median survival time of treated mice at a dose of 0.50 mg/kg/day; format: functional, Mus musculus; procedure, shortened: as §4
P388 [23] = test: Median survival time of treated mice at a dose of 1 mg/kg/day; format: functional, Mus musculus
P388 [24] = test: Antitumor activity against P388 Leukemia from CDF1 female mice evaluated as the number of survivors on day 5 at a dose of 0.75 mg/kg/day; format: functional, Mus musculus; procedure, shortened: as §4
P388 [25] = test: Antitumor activity (T/C) was evaluated from the median survival time of treated mice (T) over that of control mice (C) at a dose of 0.25 mg/kg/day; format: functional, Mus musculus; procedure, shortened: as §5

COc1ccc(C[C@H]2C(=O)O[C@H](C)[C@H](NC(=O)[C@@H](CC(C)C)N(C)C(=O)C3CCCN3C(=O)[C@@H](C)O)C(=O)NC(C(C)C)[C@H](O)CC(=O)O[C@@H](C(C)C)C(=O)[C@H](C)C(=O)N[C@@H](CC(C)C)C(=O)N3CCC[C@H]3C(=O)N2C)cc1 (stereo not given in full) [NORDIDEMNIN] showed a T/C (B16 [1]) of 146%, a T/C (B16 [2]) of 147% and a Toxicity (B16 [3]) of 1. For the same molecule, the Toxicity (B16 [4]) was 1, the “median survival time, days” value (B16 [5]) was 29.8 and the “median survival time, days” value (B16 [6]) was 9.9. For the same molecule, the “median survival time, days” value (B16 [7]) was 19.3, the “median survival time, days” value (B16 [8]) was 27 and the Toxicity (L1210 [9]) was 1. The Toxicity (L1210 [10]) was 1, the T/C (L1210 [11]) was 111% and the Body weight change (L1210 [12]) was -0.9 g. For the same molecule, the T/C (L1210 [13]) was 123%, the Toxicity (L1210 [14]) was 1 and the IC50 (L1210 [15]) was 3.6 ng/mL (≈ 3.28 nM). It also gave a Body weight change (P388 [16]) of -1.2 g, a T/C (P388 [17]) of 180% and a Toxicity (P388 [18]) of 1. The “median survival time, days” value (P388 [19]) was 13.6, the “median survival time, days” value (P388 [20]) was 14.7 and the “median survival time, days” value (P388 [21]) was 15.7. The “median survival time, days” value (P388 [22]) was 17.9, the “median survival time, days” value (P388 [23]) was 19.9 and the Toxicity (P388 [24]) was 1. It also gave a T/C (P388 [25]) of 142%.
